Assay results taken from ChEMBL document CHEMBL1122688, “Antimycotic azoles. 7. Synthesis and antifungal properties of a series of novel triazol-3-ones” (1984).

Key:
Cryptococcus neoformans = assay: In vitro antifungal activity against Cryptococcus neoformans; type: functional
Method in brief: (§1)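 Fungal growth-inhibition screen (Godefroi method) against dermatophytes, yeasts, moulds and other fungi. The value is the lowest concentration (µg/mL) giving total inhibition of growth, tested up to 100 µg/mL.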

Sporothrix schenckii = assay: In vitro antifungal activity against Sporothrix schenck ii; type: functional; method in brief: as §1
Trichophyton rubrum = assay: In vitro antifungal activity against Trichophyton rubrum; type: functional; method in brief: as §1
Phialophora verrucosa = assay: In vitro antifungal activity against Phialophora verrucosa; type: functional; method in brief: as §1
[1] = In vivo activity against vaginal candidoses in rats, measured as the ratio of animals cured/animals infected (C/I) at dose 2.5 mg/kg; C/I = 1/2; type: functional
Trichophyton benhamiae = assay: In vitro antifungal activity against Trichophyton mentagrophytes; type: functional, Arthroderma benhamiae; method in brief: as §1
[2] = In vivo activity against microsporosis guinea pig, measured as the ratio of animals cured/animals infected (C/I) at dose 10 mg/kg; C/I = 1/4; type: functional
Saprolegnia = assay: In vitro antifungal activity against Saprolegnia sp; type: functional; method in brief: as §1
Aspergillus fumigatus = assay: In vitro antifungal activity against Aspergillus fumigatus; type: functional; method in brief: as §1
Microsporum canis = assay: In vitro antifungal activity against Microsporum canis; type: functional; method in brief: as §1
[3] = In vitro antifungal activity against Mucor sp; type: functional; method in brief: as §1
Candida albicans = assay: In vitro antifungal activity against Candida albicans; type: functional; method in brief: as §1
Candida tropicalis = assay: In vitro antifungal activity against Candida tropicalis; type: functional; method in brief: as §1
[4] = In vivo activity against vaginal candidoses in rats, measured as the ratio of animals cured/animals infected (C/I) at dose 2.5 mg/kg; C/I = 4/6; type: functional
[5] = In vivo activity against vaginal candidoses in rats, measured as the ratio of animals cured/animals infected (C/I) at dose 0.63 mg/kg; C/I = 4/8; type: functional
[6] = In vivo activity against vaginal candidoses in rats, measured as the ratio of animals cured/animals infected (C/I) at dose 10 mg/kg; C/I = 2/2; type: functional
[7] = In vivo activity against microsporosis guinea pig, measured as the ratio of animals cured/animals infected (C/I) at dose 10 mg/kg; C/I = 1/8; type: functional
[8] = In vivo activity against microsporosis guinea pig, measured as the ratio of animals cured/animals infected (C/I) at dose 2.5 mg/kg; C/I = 0/2; type: functional
Rattus norvegicus = assay: In vivo activity against vaginal candidoses in rats, measured as the ratio of animals cured/animals infected (C/I) at dose 1.25 mg/kg; C/I = 5/6; type: functional
[9] = In vivo activity against microsporosis guinea pig, measured as the ratio of animals cured/animals infected (C/I) at dose 1.25 mg/kg; C/I = 0/2; type: functional
[10] = In vivo activity against microsporosis guinea pig, measured as the ratio of animals cured/animals infected (C/I) at dose 20 mg/kg; 0/2; type: functional
[11] = In vivo activity against vaginal candidoses in rats, measured as the ratio of animals cured/animals infected (C/I) at dose 2.5 mg/kg; 0/2; type: functional
[12] = In vivo activity against vaginal candidoses in rats, measured as the ratio of animals cured/animals infected (C/I) at dose 10 mg/kg; 1/2; type: functional
[13] = In vivo activity against vaginal candidoses in rats, measured as the ratio of animals cured/animals infected (C/I) at dose 2.5 mg/kg; C/I = 2/4; type: functional
[14] = In vivo activity against microsporosis guinea pig, measured as the ratio of animals cured/animals infected (C/I) at dose 10 mg/kg; C/I = 2/2; type: functional
[15] = In vivo activity against vaginal candidoses in rats, measured as the ratio of animals cured/animals infected (C/I) at dose 1.25 mg/kg; C/I = 1/4; type: functional
[16] = In vivo activity against vaginal candidoses in rats, measured as the ratio of animals cured/animals infected (C/I) at dose 2.5 mg/kg; C/I = 9/10; type: functional
[17] = In vivo activity against vaginal candidoses in rats, measured as the ratio of animals cured/animals infected (C/I) at dose 0.63 mg/kg; C/I = 1/6; type: functional
[18] = In vivo activity against microsporosis guinea pig, measured as the ratio of animals cured/animals infected (C/I) at dose 10 mg/kg; C/I = 0/4; type: functional
[19] = In vivo activity against vaginal candidoses in rats, measured as the ratio of animals cured/animals infected (C/I) at dose 2.5 mg/kg; C/I = 2/2; type: functional
[20] = In vivo activity against vaginal candidoses in rats, measured as the ratio of animals cured/animals infected (C/I) at dose 0.63 mg/kg; C/I = 0/2; type: functional
[21] = In vivo activity against vaginal candidoses in rats, measured as the ratio of animals cured/animals infected (C/I) at dose 2.5 mg/kg; C/I = 4/8; type: functional
[22] = In vivo activity against vaginal candidoses in rats, measured as the ratio of animals cured/animals infected (C/I) at dose 1.25 mg/kg; C/I = 1/6; type: functional
[23] = In vivo activity against vaginal candidoses in rats, measured as the ratio of animals cured/animals infected (C/I) at dose 0.63 mg/kg; C/I = 0/4; type: functional
[24] = In vivo activity against microsporosis guinea pig, measured as the ratio of animals cured/animals infected (C/I) at dose 10 mg/kg; C/I = 4/6; type: functional
[25] = In vivo activity against microsporosis guinea pig, measured as the ratio of animals cured/animals infected (C/I) at dose 2.5 mg/kg; C/I = 0/6; type: functional
[26] = In vivo activity against vaginal candidoses in rats, measured as the ratio of animals cured/animals infected (C/I) at dose 2.5 mg/kg; C/I = 1/4; type: functional
[27] = In vivo activity against microsporosis guinea pig, measured as the ratio of animals cured/animals infected (C/I) at dose 10 mg/kg; 2/2; type: functional
[28] = In vivo activity against vaginal candidoses in rats, measured as the ratio of animals cured/animals infected (C/I) at dose 0.63 mg/kg; 1/6; type: functional
[29] = In vivo activity against vaginal candidoses in rats, measured as the ratio of animals cured/animals infected (C/I) at dose 1.25 mg/kg; 1/2; type: functional
[30] = In vivo activity against microsporosis guinea pig, measured as the ratio of animals cured/animals infected (C/I) at dose 2.5 mg/kg; 4/6; type: functional
[31] = In vivo activity against vaginal candidoses in rats, measured as the ratio of animals cured/animals infected (C/I) at dose 2.5 mg/kg; 3/6; type: functional
[32] = In vivo activity against microsporosis guinea pig, measured as the ratio of animals cured/animals infected (C/I) at dose 1.25 mg/kg; 0/4; type: functional

Row | Compound | Inhibition (Cryptococcus neoformans) [µg/mL] | Inhibition (Sporothrix schenckii) [µg/mL] | Inhibition (Trichophyton rubrum) [µg/mL] | Inhibition (Phialophora verrucosa) [µg/mL] | Inhibition (Trichophyton benhamiae) [µg/mL] | Inhibition (Saprolegnia) [µg/mL] | Inhibition (Aspergillus fumigatus) [µg/mL] | Inhibition (Microsporum canis) [µg/mL] | Inhibition [3] [µg/mL] | Inhibition (Candida albicans) [µg/mL] | Inhibition (Candida tropicalis) [µg/mL] | C/I ratio [8] | further results
1 | CCCn1nc(CC)n(-c2ccc(N3CCN(c4ccc(OC[C@@H]5COC(Cn6ccnc6)(c6ccc(Cl)cc6Cl)O5)cc4)CC3)cc2)c1=O (stereo partly specified) | >100 | >100 | 100 | >100 | 10 | >100 | >100 | >100 | >100 | 100 | 10 |  | C/I ratio [1]: 1; C/I ratio [2]: 1
2 | Cn1ncn(-c2ccc(N3CCN(c4ccc(OC[C@@H]5COC(Cn6cncn6)(c6ccc(Cl)cc6Cl)O5)cc4)CC3)cc2)c1=O (stereo partly specified) | 100 | >100 | 10 | 100 | 1 | >100 | >100 | >100 | >100 | 100 | 10 | 0 | C/I ratio [4]: 4; C/I ratio [5]: 0.5; C/I ratio [6]: 1; C/I ratio [7]: 1; C/I ratio (Rattus norvegicus): 5; C/I ratio [9]: 0
3 | CC(=O)N1CCN(c2ccc(OC[C@@H]3COC(Cn4cncn4)(c4ccc(Cl)cc4Cl)O3)cc2)CC1 (stereo partly specified) |  |  |  |  |  |  |  | 100 |  |  |  |  | C/I ratio [10]: 0; C/I ratio [11]: 0; C/I ratio [12]: 1
4 | Cc1nn(CC(C)C)c(=O)n1-c1ccc(N2CCN(c3ccc(OC[C@@H]4COC(Cn5ccnc5)(c5ccc(Cl)cc5Cl)O4)cc3)CC2)cc1 (stereo partly specified) | 100 | >100 | 100 | >100 | 100 | >100 | >100 | >100 | >100 | >100 | 100 | 0 | C/I ratio [13]: 0.5; C/I ratio [14]: 2
5 | CCn1nc(C)n(-c2ccc(N3CCN(c4ccc(OC[C@@H]5COC(Cn6cncn6)(c6ccc(Cl)cc6Cl)O5)cc4)CC3)cc2)c1=O (stereo partly specified) | >100 | >100 | >100 | >100 | >100 | >100 | >100 | >100 | >100 | >100 | >100 |  | C/I ratio [15]: 1; C/I ratio [16]: 9; C/I ratio [17]: 1; C/I ratio [18]: 0
6 | CCC(C)n1nc(C)n(-c2ccc(N3CCN(c4ccc(OC[C@@H]5COC(Cn6cncn6)(c6ccc(Cl)cc6Cl)O5)cc4)CC3)cc2)c1=O (stereo partly specified) | >100 | >100 | >100 | >100 | 100 | >100 | >100 | >100 | >100 | 10 | >100 | 0 | C/I ratio [19]: 1; C/I ratio [20]: 0; C/I ratio [14]: 2
7 | CCCCn1nc(C)n(-c2ccc(N3CCN(c4ccc(OC[C@@H]5COC(Cn6ccnc6)(c6ccc(Cl)cc6Cl)O5)cc4)CC3)cc2)c1=O (stereo partly specified) | 100 | >100 | 10 | >100 | 10 | >100 | >100 | >100 | >100 | 100 | 1 |  | C/I ratio [21]: 0.5; C/I ratio [22]: 1; C/I ratio [23]: 0; C/I ratio [24]: 0.667; C/I ratio [25]: 0; C/I ratio [9]: 0
8 | CCCn1nc(C)n(-c2ccc(N3CCN(c4ccc(OC[C@@H]5COC(Cn6cncn6)(c6ccc(Cl)cc6Cl)O5)cc4)CC3)cc2)c1=O (stereo partly specified) | 100 | >100 | >100 | >100 | 1 | >100 | >100 | >100 | >100 | 100 | 100 |  | C/I ratio [20]: 0; C/I ratio [26]: 1
9 | C=CCn1ncn(-c2ccc(N3CCN(c4ccc(OC[C@@H]5COC(Cn6cncn6)(c6ccc(Cl)cc6Cl)O5)cc4)CC3)cc2)c1=O (stereo partly specified) |  |  |  |  |  |  |  |  |  |  |  |  | C/I ratio [27]: 2; C/I ratio [28]: 1; C/I ratio [29]: 1; C/I ratio [30]: 0.667; Lowest level of total inhibition (Microsporum canis): > 100 µg/mL; C/I ratio [31]: 0.5; C/I ratio [32]: 0
